Assay [1] concerns the target T1, NAPE-PLD (Homo sapiens, UniProt Q6IQ20).
T1 sequence (Q6IQ20 48-393 limits assumed): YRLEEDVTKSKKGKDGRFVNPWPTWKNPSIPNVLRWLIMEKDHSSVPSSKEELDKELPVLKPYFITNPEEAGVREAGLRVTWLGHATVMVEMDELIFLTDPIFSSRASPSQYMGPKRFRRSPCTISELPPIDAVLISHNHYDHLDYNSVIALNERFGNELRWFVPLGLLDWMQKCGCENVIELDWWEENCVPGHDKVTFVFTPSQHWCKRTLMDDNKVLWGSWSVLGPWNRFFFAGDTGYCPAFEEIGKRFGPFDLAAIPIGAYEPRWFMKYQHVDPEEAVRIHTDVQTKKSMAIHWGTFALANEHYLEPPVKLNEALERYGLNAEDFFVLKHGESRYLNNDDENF
Description: Binding kinetics by surface plasmon resonance. Conditions: for binding affinity compared with another bile acid: SPR, 25 °C, comparison in words. A general note: Surface plasmon resonance follows binding to a sensor surface in real time, without labels.

In assay [2] the target is T1, NAPE-PLD. Description: Fluorescence-based NAPE-PLD activity assay with substrate PED6. The format is biochemical. In short, it runs like this: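 Recombinant human enzyme, purified by amylose then Ni-affinity and size exclusion. Enzyme at 25 nM in 50 mM Tris-HCl pH 8 was pre-incubated 1 h at room temperature with test bile acids (0–5 mM). PED6 was added to 10 μM final (1% DMSO/ethyl acetate). Fluorescence was read after 30 min at 25 °C in the dark ([…] filters). Monohydroxy bile acid was run with 0.2% w/v DCA.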

The target of assay [3] is T1, NAPE-PLD. Description: Elastic incoherent neutron scattering. Conditions: DCA ~10 times the concentration of the enzyme, 280-307 K, D2O buffer. In short, it runs like this: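 Purified enzyme in D2O (five exchanges against 100× volume) at 100 mg/mL, with DCA at 0.00, 0.05, 0.15, 0.50 or 1.00% w/v (DCA:enzyme ratios 0–10). Elastic spectra were collected at […], ~3 h per point, on IN13 (up to 100 ps). <u2> came from the slope of ln elastic intensity versus Q2. Force constant came from the <u2>-versus-T slope under a quasi-harmonic approximation.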

Assay [4] addresses T1, NAPE-PLD. Description: Enzyme kinetics by UPLC-MS/MS in the presence of DCA. In kind it is biochemical. Conditions: for Km / maximum velocity (Vmax): DCA 0.2% w/v, 37 °C, 15 min, UPLC-MS/MS. The essentials:
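Recombinant enzyme was incubated with varying N-arachidonoyl-PE or N-palmitoyl-PE in 0.05 M Tris-HCl pH 7.4 with 0.2% w/v DCA, 15 min, 37 °C. Reactions were stopped with cold acetonitrile containing AEA-d4 or PEA-d4 internal standard, centrifuged, and the organic layer taken. Products (AEA, PEA) were quantified by UPLC-MS/MS MRM in positive ESI against weighted (1/x) calibration curves. Runs were in triplicate. Km and Vmax came from Michaelis–Menten fits.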

Assay [5] has as its system NAPE-PLD. Conditions: without bile acid; cited from earlier work.

Values joined by “and” are separate entries in the source; they are usually repeats but may differ in a detail not shown here. Equal entries are not always repeated. Where two headings read alike, the source gives them in different places.

In the case of `C[C@H](CCC(=O)O)[C@H]1CC[C@H]2[C@@H]3[C@H](O)C[C@@H]4C[C@H](O)CC[C@]4(C)[C@H]3C[C@H](O)[C@]12C` [CA, cholic acid], at NAPE-PLD [1], the Kd was roughly 403 µM and the “binding affinity compared with another bile acid” value is listed as “~tenfold lower binding affinity”.

Consider `C[C@H](CCC(=O)O)[C@H]1CC[C@H]2[C@@H]3[C@H](O)C[C@@H]4C[C@H](O)CC[C@]4(C)[C@H]3CC[C@]12C` [CDCA, chenodeoxycholic acid], for which, at NAPE-PLD [2], the EC50 was roughly 4300 µM. Also, the Kd at NAPE-PLD [1] was roughly 25 µM.

Take `C[C@H](CCC(=O)NCCC[N+](C)(C)CCCS(=O)(=O)[O-])[C@H]1CC[C@H]2[C@@H]3[C@H](O)C[C@@H]4C[C@H](O)CC[C@]4(C)[C@H]3C[C@H](O)[C@]12C` [CHAPS]: the “binding affinity compared with another bile acid” value on NAPE-PLD [1] is “~tenfold lower”.

On to `C[C@H](CCC(=O)O)[C@H]1CC[C@H]2[C@@H]3CC[C@@H]4C[C@H](O)CC[C@]4(C)[C@H]3C[C@H](O)[C@]12C` [DCA, deoxycholic acid], for which the Kd at NAPE-PLD [1] is roughly 43 µM. Also, the “effect on protein flexibility (force constant k, mean square displacement)” value at NAPE-PLD [3] is listed as “the system lost flexibility”.

`CC(=O)O[C@H]1C[C@@]2(C)[C@@H](C[C@@H](O)[C@H]3[C@@]4(C)CC[C@@H](O)[C@@H](C)[C@@H]4CC[C@@]32C)/C1=C(\CCC=C(C)C)C(=O)O` [FA, fusidic acid] returned a Kd at NAPE-PLD [1] of roughly 70 µM.

In the case of `C[C@H](CCC(=O)NCC(=O)O)[C@H]1CC[C@H]2[C@@H]3[C@H](O)C[C@@H]4C[C@H](O)CC[C@]4(C)[C@H]3CC[C@]12C` [GCDG], the EC50 on NAPE-PLD [2] (read-out: EC50 of enzyme activation, enzyme 25 nM, PED6 substrate, 25 °C, 30 min) is roughly 3600 µM.

For the molecule `C[C@H](CCC(=O)O)[C@H]1CC[C@H]2[C@@H]3CC[C@@H]4C[C@H](O)CC[C@]4(C)[C@H]3CC[C@]12C` [LCA, lithocholic acid], the “effect on NAPE-PLD enzyme activity” value at NAPE-PLD [2] (bile acid alone, PED6 substrate) is “not able alone to solubilize the substrate and activate the membrane enzyme”. At NAPE-PLD [1], this molecule came in with a Kd of roughly 20 µM.

As for `C[C@H](CCC(=O)NCCS(=O)(=O)O)[C@H]1CC[C@H]2[C@@H]3[C@H](O)C[C@@H]4C[C@H](O)CC[C@]4(C)[C@H]3C[C@H](O)[C@]12C` [TCA, taurocholic acid], the “binding affinity compared with another bile acid” value on NAPE-PLD [1] is given as “~tenfold lower”.

Consider “N-arachidonyl-phosphatidylethanolamine [N-arachidonoyl-PE]”, for which, at NAPE-PLD [4], the Km was ~9 µM and 9.6 µM; the “maximum velocity (Vmax)” value was 1131 (± 124.4) nmol/min/mg protein and ~ 1131 nmol/min/mg protein. Also, the “rate of hydrolysis compared with N-palmitoyl-phosphatidylethanolamine” value on NAPE-PLD [4] (in the presence of deoxycholic acid) is reported as ~ 7 times. In addition, the Vmax in the assay on NAPE-PLD [5] is ~ 73 nmol/min/mg.

Turning to “N-palmitoyl-phosphatidylethanolamine [N-palmitoyl-PE]”, at NAPE-PLD [4], the Km is ~9 µM and 9.2 µM; the “maximum velocity (Vmax)” value was 155.8 (± 38.36) nmol/min/mg protein and ~ 156 nmol/min/mg protein. Besides, the Vmax with NAPE-PLD [5] was ~ 98 nmol/min/mg.

Broadly, the Kd is the equilibrium constant for the complex coming apart. Read a low Kd as higher affinity. As a reminder, the EC50 is the concentration at which the effect is half-maximal. One may read the Km as the concentration of substrate that gives half-maximal velocity.

The values are drawn from publication PMC5074845 (ACS chemical biology, 2016).
